Screen size: about 360,000 compounds; about 5,400 (1.5%) were called active.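 How the source made its calls: active means inhibition above a per-plate cutoff, the mean inhibition of test compounds on that plate plus 3 SD (cut at about 49% in these data); inactive means the rest.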 The entries come from a sample that favours actives as a whole.

The target of this experiment is Trace amine-associated receptor 1 (Homo sapiens) (UniProt Q96RJ0). Put plainly: human TAAR1 antagonists, primary screen, Fluo-8 calcium fluorescence, CHO RD-HGA16 cells (AID 624466).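 Further: 0% = DMSO plus EC80 beta-PEA response and 100% = DMSO alone without agonist.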 The conditions noted are these: CHO RD-HGA16 TAAR1, Fluo-8 calcium fluorescence, antagonist; at 3 µM; stronger effect = higher value. The procedure, abridged: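 Test system – hTAAR1-expressing CHO RD-HGA16 cells, Gα16-coupled · Also added – β-PEA at EC80 concentration, post-compound challenge · Compound – 3 µM, single point · Incubation – dye loading 75 min at 37 °C, then 30 min room temperature · Measured by – Fluo-8 intracellular calcium dye fluorescence, real-time kinetic reads · Benchmarks – vehicle and agonist controls · Replicates – singlicate, one well per test compound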
Trace amine-associated receptor 1 (Homo sapiens), sequence (Q96RJ0 whole entry, looked up, the tested form may be a part): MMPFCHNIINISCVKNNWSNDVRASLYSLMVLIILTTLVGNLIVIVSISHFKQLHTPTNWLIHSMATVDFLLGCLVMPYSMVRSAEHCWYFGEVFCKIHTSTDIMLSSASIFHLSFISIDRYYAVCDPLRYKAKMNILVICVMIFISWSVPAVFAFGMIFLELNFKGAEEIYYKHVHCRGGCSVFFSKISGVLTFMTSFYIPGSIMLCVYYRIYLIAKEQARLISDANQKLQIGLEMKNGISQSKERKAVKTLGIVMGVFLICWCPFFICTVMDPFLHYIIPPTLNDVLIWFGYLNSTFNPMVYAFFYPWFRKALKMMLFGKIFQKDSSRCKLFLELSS
On to `COc1ccc(S(=O)(=O)N2CCOC2CNC(=O)C(=O)NCc2ccncc2)cc1C` (stereo not drawn), for which the inhibition was -15.9% (inactive). With `CCN(CC)Cc1c(C(=O)N/N=C/c2cccc(OCc3ccc(F)cc3)c2)nnn1-c1nonc1N` the figure was -24.4% (inactive); with `COc1ccc(OC)c(CNC(=O)c2cc(=O)[nH]c3ccc(S(=O)(=O)N4CCCC4)cc23)c1`, -12.7% (inactive).

With `Cc1nc2ccccc2n1CC(=O)N/N=C/c1cccs1`, the inhibition is 56.9% (active). For `CCCCCn1nnnc1-c1nc2cc3ccccc3cc2[nH]c1=O` the value was 21.1% (inactive); for `Cc1cc(Br)cn2c(Cc3ccccc3C(F)(F)F)c(-c3ccc(C#N)cc3)nc12`, 3.16% (inactive); for `Cc1cc(C)c(SCCc2ccncc2)c(C)c1`, 11.4% (inactive).

In the case of `CSCCC(NC(=O)COc1ccccc1)C(=O)OCCOc1ccc(Br)cc1` (stereo not drawn), the inhibition was 55.7% (active).

Regarding `O=C(C1=C[C@H](c2ccc(C(F)(F)F)cc2)C[C@H](OCc2ccc(CO)cc2)O1)N1CCN(Cc2ccccc2)CC1`, the inhibition is 7.66% (inactive). With `COc1ccc(-c2nc3cnccn3c2NC2CCCCC2)cc1-c1cccc(Cl)c1` the figure was -50.3% (inactive); with `CCC(c1nnnn1Cc1ccco1)N(CCc1ccccc1)Cc1cc2ccc(OC)cc2[nH]c1=O` (stereo not drawn), 85.2% (active); with `Cc1nc2c(OCc3ccc(Cl)cc3Cl)cccn2c1N(C)CC1CC1`, 16.7% (inactive). For the compound `O=C(CSc1nc2ccccc2c(=O)n1CCCO)N1CCc2ccccc21`, the inhibition was -4.55% (inactive). `COc1ccc(CNC(=O)COc2ccccc2C(=O)c2cnn(-c3ccccc3)c2)cc1OC`: the inhibition is 54% (active). For `COC(=O)[C@]12CCCCC=C1N(Cc1ccco1)C(=O)[C@H](CC(=O)NCCCCc1ccccc1)C2` the value was 12.7% (inactive). For `CCN1CCN(c2nc(Nc3cc(OC)ccc3OC)nc(Nc3cc(OC)ccc3OC)n2)CC1` the value was -14.1% (inactive); for `COc1cccc(CC(=O)N2CCN(C(=O)C(=O)c3cccc(C(F)(F)F)c3)CC2)c1`, 15.5% (inactive). For `CC1(C(=O)Nc2ccc3c(c2)OCCO3)CSCC(=O)N1CCOc1ccccc1` (stereo not drawn), the inhibition was -7.49% (inactive). For `COC(=O)[C@H](CC(C)C)NS(=O)(=O)c1c(F)cccc1F` the value was -8.02% (inactive). For the compound `C[C@H](CO)N1C[C@H](C)[C@H](CN(C)C(=O)Nc2ccc(C(F)(F)F)cc2)Oc2c(NC(=O)c3ccncc3)cccc2C1=O`, the inhibition is 3.31% (inactive). On to `O=C(NCCN1CCOCC1)/C(=C/c1ccc(F)cc1)NC(=O)c1ccccc1`, for which the inhibition is 1.45% (inactive).

As to `CCOc1cccc(OCCCOc2cccc3cccnc23)c1`, the inhibition was -11% (inactive). Regarding `O=C(NCc1ccccc1)[C@@H]1CCCN1C(=O)[C@@H](NS(=O)(=O)c1ccc(F)cc1F)C1CCCCC1`, the inhibition is 7.07% (inactive). For `COc1ccc(S(=O)(=O)N(CC(=O)N/N=C/c2ccc(C(=O)O)cc2)Cc2ccccc2)cc1OC` the value was -28.3% (inactive); for `OC(CN=c1sc2ccccc2n1CC(O)COc1ccccc1)COc1ccccc1` (stereo not drawn), 67.2% (active); for `Cc1c(C(=O)NCCCc2ccccc2)cccc1[N+](=O)[O-]`, 1.14% (inactive). Regarding `O=C1[C@@H](c2ccccc2)[C@@H](c2ccccc2)N1c1ccccc1`, the inhibition is -22.7% (inactive). For `CSc1ccccc1C(=O)OCC(=O)N1CCN(C(C)=O)CC1`, the inhibition is -1.96% (inactive). For `CCOC(=O)c1cc2c(ccn2C)n1CC(=O)N1CCC(C)CC1` the value was -7.37% (inactive). Take `CCOC(=O)C(C)N(c1ccccc1Cl)S(C)(=O)=O` (stereo not drawn): the inhibition was -3.03% (inactive). With `CC(C)C[C@@H]1Cc2[nH][nH]c(=O)c2[C@H](CCc2ccccc2)O1`, the inhibition is -21.2% (inactive). `O=C(CN1CCSCC1)N/N=C/c1ccc(Cl)cc1`: the inhibition was -17.2% (inactive).

Consider `COc1ccc(CNS(=O)(=O)c2cc(Br)ccc2Br)cc1`, for which the inhibition is -2.96% (inactive).

As to `CCC(C(=O)OCC(=O)Nc1ccc(C(=O)Nc2ccc(OC)cc2)cc1)c1ccccc1` (stereo not drawn), the inhibition was 65.6% (active).

In the case of `COC(=O)c1c(-c2ccc(OC)cc2)c2c(c3c4ccccc4n(S(=O)(=O)c4ccc(C)cc4)c13)C(=O)N(C)C2`, the inhibition is -15.3% (inactive). As for `Cc1ccccc1CN1C(=O)CSCC1(C)C(=O)Nc1c(C)cccc1C` (stereo not drawn), the inhibition is -0.37% (inactive). For the compound `CC(C)c1ccc(C=NNc2ccc([N+](=O)[O-])cn2)cc1`, the inhibition was 17.1% (inactive). Consider `O=c1onc(-c2c(F)cccc2F)n1-c1ccccc1Cl`, for which the inhibition is 4.53% (inactive). Consider `O=C(C1=C[C@H](c2coc3ccccc3c2=O)C[C@H](OCc2ccc(CO)cc2)O1)N1CCOCC1`, for which the inhibition was 17.7% (inactive).

Take `O=C(NCc1ccc2c(c1)OCO2)c1c(-c2ccsc2)sc2ccccc12`: the inhibition is 77.1% (active). Turning to `CC(C)(C)n1nc2c(c1NC(=O)c1ccc(S(=O)(=O)N3CCCC3)cc1)CS(=O)C2` (stereo not drawn), the inhibition is 4.79% (inactive). With `O=C(NCCc1ccc(Cl)cc1)C1CCCN1C(=O)NCc1ccccc1` (stereo not drawn) the figure was -9.56% (inactive). For `COC(=O)C1=C(C)NC(=S)NC1c1ccc(OC)cc1` (stereo not drawn) the value was -22.6% (inactive); for `CCOC(=O)C1CSCCS(=O)(=O)N1Cc1ccc(Cl)cc1` (stereo not drawn), -2.26% (inactive). As for `COC(=O)C(C(=O)OC)c1ccccc1NS(=O)(=O)c1cccc2ccccc12`, the inhibition is -21.2% (inactive).

Take `CCCCCc1c(-c2cccc(Br)c2)ncn1CCc1ccccc1OC`: the inhibition is 43.2% (inactive). `Cc1ccc(N)cc1CN1CCN(c2ncc(Cc3ccccc3)cn2)CC1`: the inhibition was -11.9% (inactive).

For the compound `CC(=O)OCCN(CCCn1c(-c2ccncc2)nc2ccccc21)c1nc(-c2ccc(C)cc2)cs1`, the inhibition is 53.5% (active). As for `O=C(NCc1ccc(F)cc1F)[C@@H]1CCCN1C(=O)[C@@H]1CCCN1C(=O)c1cccc(Cl)c1`, the inhibition was -26.2% (inactive).

On to `CC(=O)N1CCCc2cc(S(=O)(=O)N3CCCC(C(=O)N4CCN(c5cccc(Cl)c5)CC4)C3)ccc21` (stereo not drawn), for which the inhibition is 83.6% (active).

As to `CCOC(=O)/C=C/c1ccccc1O`, the inhibition is -4.54% (inactive).

With `Nc1nc2c(ncn2[C@@H]2O[C@H](C(=O)N[C@@H](Cc3ccccc3)C(=O)NCc3ccccc3)[C@@H](O)[C@H]2O)c(=O)[nH]1`, the inhibition was -6.97% (inactive). Regarding `c1ccc(C(=NNc2nc3ccccc3s2)c2ccccn2)cc1`, the inhibition is 53.9% (active). With `CCC(C(=O)Nc1c(C)cccc1C)n1c(-c2cc(C)cs2)nc2ccccc21` (stereo not drawn) the figure was -17.6% (inactive). With `COCCCNC(=O)C[C@H]1C[C@@]2(C(=O)OC)C(=C[C@H](C(C)(C)C)O[C@@H]2C)N(Cc2ccc3c(c2)OCO3)C1=O` the figure was -10.8% (inactive); with `O=C(NC1CCC(O)CC1)c1ccccc1OCc1ccc(F)cc1` (stereo not drawn), -21.4% (inactive); with `Clc1cccc2c1C1CC2CCN1Cc1ccccc1` (stereo not drawn), -3.53% (inactive). Consider `CCCCC(=O)NNC(=S)NC(=O)C(c1ccccc1)c1ccccc1`, for which the inhibition was 106% (active).

As for `CN=C(NC#N)NCCSCc1nc[nH]c1C`, the inhibition was -15.6% (inactive). Regarding `CCCCN(C(=O)c1cccc(N2C(=O)c3ccccc3C2=O)c1)c1c(N)n(CCCC)c(=O)[nH]c1=O`, the inhibition is 5.52% (inactive). With `O=C1NC[C@@H](c2ccccc2)OC(=O)[C@H](Cc2ccc(F)cc2)CC/C=C/C[C@H]1CC(=O)N(CCO)Cc1ccccc1` the figure was 74% (active). As to `CC(C)(O)C1=C[N+](=O)CC=C1`, the inhibition is 2.41% (inactive). With `COc1cccc(-c2cnc3c(NC(C)=O)cc(-c4cccc(NC(C)=O)c4)cn23)c1` the figure was 33.8% (inactive); with `O=[N+]([O-])c1ccc(N=NNc2ccc([N+](=O)[O-])cc2)cc1`, -6.71% (inactive).

Regarding `CCC(C)c1ccc(NC(=O)COC(=O)C2CCCC2)cc1` (stereo not drawn), the inhibition is 5.25% (inactive). As for `C/C(N)=C(/C#N)C(=O)COC(=O)c1cc(-c2ccc(C)cc2)nc2ccccc12`, the inhibition was -4.69% (inactive). On to `Cc1onc(-c2ccccc2Cl)c1C(=O)OCc1nnc(-c2ccccc2)o1`, for which the inhibition was 14.8% (inactive). `COC(=O)[C@]1(Cc2ccccc2)NC=C(C(=O)c2ccccc2)[C@@H]1c1cccc(OC)c1`: the inhibition was -1.81% (inactive). On to `O=C(NCCCn1ccnc1)c1cc2c(s1)CCCC2`, for which the inhibition is -26.6% (inactive). For the compound `N#C/C(=C/c1ccc(N2CCCCC2)o1)C(=O)NCCc1c[nH]c2ccccc12`, the inhibition is 57.6% (active).

For the compound `O=C(c1ccccc1)c1ccc(OC(=O)N2CCCC2)cc1`, the inhibition is 0.6% (inactive). With `O=C(NNc1c2ccccc2nc2ccccc12)c1cc2ccccc2cc1O`, the inhibition was 65.3% (active). As to `O=C(CCCCCn1c(=S)[nH]c2cc3c(cc2c1=O)OCO3)N1CCN(c2ccc(F)cc2)CC1`, the inhibition was 11.1% (inactive).

For `C=CCNC(=O)c1cc2nc(C3CC3)cc(C(F)F)n2n1`, the inhibition is 7.57% (inactive). As to `NC(=O)C1=C[C@H](c2csc3ccccc23)C[C@H](OCc2ccc(CO)cc2)O1`, the inhibition was 49.7% (active). Consider `COc1ccc(NC(=O)CN(C)C(=O)c2ccc(COc3ccccc3)o2)cc1`, for which the inhibition was -57.5% (inactive). For `CCCCCCCCN1C(=O)[C@@H](CC(=O)N2CCN(C(=O)OCC)CC2)C[C@@]2(C(=O)OC)C1=C[C@H](C1CCCC1)O[C@@H]2C`, the inhibition is -10.4% (inactive). For the compound `CCn1cc(CCC(=O)NCc2ccc(F)cc2)c2ccccc21`, the inhibition is 8.18% (inactive). With `O=C(Nc1ccccc1)C1CC(=O)n2c(nc3ccccc32)N1` (stereo not drawn) the figure was -8.36% (inactive). On to `O=C1C=C(c2ccc(Cl)cc2)C(=O)N1Nc1ccccc1`, for which the inhibition is 74.6% (active). `CC(C)(C)OC(=O)N1CCC(NC(=O)c2[nH]cnc2C(=O)N[C@@H](Cc2ccccc2)C(=O)OCc2ccccc2)CC1`: the inhibition is 35.6% (inactive). With `OC(CNCCc1ccc(Cl)cc1Cl)COc1ccccc1` (stereo not drawn), the inhibition is 52.8% (active). Regarding `Cc1ccnc(N2C(=O)c3ccccc3C2Nc2ccc3c(c2)OCCO3)c1` (stereo not drawn), the inhibition was -4.03% (inactive).

A word on the inhibition: it is the change of the read-out against control, counted positive when it falls.

Values taken from PubChem BioAssay AID624466 (The Scripps Research Institute Molecular Screening Center, 2012).
